According to ChEMBL document CHEMBL1154743, “A novel potent nicotinamide phosphoribosyltransferase inhibitor synthesized via click chemistry” (J Med Chem, 2010):
The source made the active and inactive calls. The rule behind the calls is not given here.

Experiments:
[1] = test system: SH-SY5Y; test: Cytotoxicity against human SH-SY5Y cells assessed as cell viability after 48 hrs by MTT assay; assay type: functional, cell-based
How it was run: (§1)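 SH-SY5Y cells incubated with compound for 48 h and viability measured by MTT. Values are mean ± SEM of 8-12 determinations.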

[2] = test system: SH-SY5Y; test: Cytotoxicity against human SH-SY5Y cells assessed as reduction of total cellular NAD(P) level at 1 uM relative to control; assay type: functional; set-up: scale not given: the % may be the effect or the level left
[3] = test system: SH-SY5Y; test: Cytotoxicity against human SH-SY5Y cells assessed as reduction of total cellular NAD(P) level; assay type: functional, cell-based
[4] = test system: SH-SY5Y; test: Cytotoxicity against human SH-SY5Y cells assessed as cell viability after 48 hrs by MTT assay relative to control; assay type: functional; how it was run: as §1
[5] = test system: SH-SY5Y; test: Cytotoxicity against human SH-SY5Y cells assessed as cell viability after 48 hrs by MTT assay relative to control in presence of NAD; assay type: functional
[6] = test system: CCRF-CEM; test: Growth inhibition of human CCRF-CEM cells by sulforhodamine B assay; assay type: functional
[7] = Growth inhibition of human […] cells by sulforhodamine B assay; assay type: functional
[8] = test system: EKVX; test: Growth inhibition of human EKVX cells by sulforhodamine B assay; assay type: functional
[9] = test system: HOP-62; test: Growth inhibition of human HOP62 cells by sulforhodamine B assay; assay type: functional
[10] = test system: HOP-92; test: Growth inhibition of human HOP92 cells by sulforhodamine B assay; assay type: functional
[11] = test system: NCI-H322M; test: Growth inhibition of human NCI-H322M cells by sulforhodamine B assay; assay type: functional
[12] = test system: NCI-H522; test: Growth inhibition of human NCI-H522 cells by sulforhodamine B assay; assay type: functional
[13] = test system: COLO 205; test: Growth inhibition of human COLO205 cells by sulforhodamine B assay; assay type: functional
[14] = test system: HCT-116; test: Growth inhibition of human HCT116 cells by sulforhodamine B assay; assay type: functional
[15] = test system: SF-268; test: Growth inhibition of human SF268 cells by sulforhodamine B assay; assay type: functional
[16] = test system: SF-295; test: Growth inhibition of human SF295 cells by sulforhodamine B assay; assay type: functional
[17] = test system: SF-539; test: Growth inhibition of human SF539 cells by sulforhodamine B assay; assay type: functional
[18] = test system: SNB-75; test: Growth inhibition of human SNB75 cells by sulforhodamine B assay; assay type: functional
[19] = test system: Malme-3M; test: Growth inhibition of human MALME-3M cells by sulforhodamine B assay; assay type: functional
[20] = test system: M14; test: Growth inhibition of human M14 cells by sulforhodamine B assay; assay type: functional
[21] = test system: SK-MEL-28; test: Growth inhibition of human SK-MEL-28 cells by sulforhodamine B assay; assay type: functional
[22] = test system: SK-MEL-5; test: Growth inhibition of human SK-MEL-5 cells by sulforhodamine B assay; assay type: functional; details: read-out: LC50 (the source's name)
[23] = test system: UACC-62; test: Growth inhibition of human UACC62 cells by sulforhodamine B assay; assay type: functional
[24] = test system: IGROV-1; test: Growth inhibition of human IGROV1 cells by sulforhodamine B assay; assay type: functional
[25] = test system: OVCAR-4; test: Growth inhibition of human OVCAR4 cells by sulforhodamine B assay; assay type: functional
[26] = test system: OVCAR-8; test: Growth inhibition of human OVCAR8 cells by sulforhodamine B assay; assay type: functional
[27] = test system: 786-0; test: Growth inhibition of human 786-0 cells by sulforhodamine B assay; assay type: functional
[28] = test system: CAKI-1; test: Growth inhibition of human Caki1 cells by sulforhodamine B assay; assay type: functional
[29] = test system: SN12C; test: Growth inhibition of human SN12C cells by sulforhodamine B assay; assay type: functional
[30] = test system: UO-31; test: Growth inhibition of human UO31 cells by sulforhodamine B assay; assay type: functional
[31] = test system: DU-145; test: Growth inhibition of human DU145 cells by sulforhodamine B assay; assay type: functional
[32] = test system: MDA-MB-231; test: Growth inhibition of human MDA-MB-231 cells by sulforhodamine B assay; assay type: functional
[33] = Growth inhibition of human Hs 578T cells by sulforhodamine B assay; assay type: functional
[34] = test system: BT-549; test: Growth inhibition of human BT549 cells by sulforhodamine B assay; assay type: functional
[35] = test system: T47D; test: Growth inhibition of human T47D cells by sulforhodamine B assay; assay type: functional
[36] = test system: MDA-MB-468; test: Growth inhibition of human MDA-MB-468 cells by sulforhodamine B assay; assay type: functional
[37] = test system: SH-SY5Y; test: Induction of autophagy in human SH-SY5Y cells assessed as LC3/phosphotidylethanolamine coupling after 40 hrs by Western blot analysis; assay type: functional, cell-based
How it was run: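 Western blot of LC3-I and LC3-II, with tubulin as reference, in untreated and treated cells exposed to 10 nM compound. Six independent experiments were run, using two LC3 antibodies from different sources.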

[38] = test system: SH-SY5Y; test: Induction of autophagy in human SH-SY5Y cells expressing EGFP-LC3 assessed as colocalization of autophagic vacuoles with lysosomes in acidic compartment of cell at 10 nM; assay type: functional, cell-based
[39] = read-out: LC50 (the source's name)

**Q.** With `O=C(CCCCCCCn1cc(-c2cccnc2)nn1)Nc1ccccc1-c1ccccc1` as the molecule, how does the IC50 [1] read?
**A.** 0.0038 µM

**Q.** What about the Activity [2] of the same molecule?
**A.** 11.6%

**Q.** What about the IC50 [3] of the same molecule?
**A.** 0.003 µM

**Q.** What about the Activity [4] of the same molecule?
**A.** 24%

**Q.** And the Activity [5]?
**A.** 97%

**Q.** And the GI50 [6]?
**A.** 3.28 µM

**Q.** What about the TGI [6] of the same molecule?
**A.** > 100 µM

**Q.** What about the CC50 [6, 39] of the same molecule?
**A.** > 100 µM

**Q.** What about the GI50 [7] of the same molecule?
**A.** 0.913 µM

**Q.** What about the TGI [7] of the same molecule?
**A.** 60.6 µM

**Q.** And the CC50 [7, 39]?
**A.** > 100 µM

**Q.** What about the GI50 [8] of the same molecule?
**A.** 8.46 µM

**Q.** What about the TGI [8] of the same molecule?
**A.** > 100 µM

**Q.** And the CC50 [8, 39]?
**A.** > 100 µM

**Q.** What about the GI50 [9] of the same molecule?
**A.** 23.8 µM

**Q.** What about the TGI [9] of the same molecule?
**A.** > 100 µM

**Q.** And the CC50 [9, 39]?
**A.** > 100 µM

**Q.** And the GI50 [10]?
**A.** 97.4 µM

**Q.** And the TGI [10]?
**A.** > 100 µM

**Q.** And the CC50 [10, 39]?
**A.** > 100 µM

**Q.** What about the GI50 [11] of the same molecule?
**A.** 23.1 µM

**Q.** What about the TGI [11] of the same molecule?
**A.** > 100 µM

**Q.** What about the CC50 [11, 39] of the same molecule?
**A.** > 100 µM

**Q.** And the GI50 [12]?
**A.** 0.0914 µM

**Q.** And the TGI [12]?
**A.** > 100 µM

**Q.** What about the CC50 [12, 39] of the same molecule?
**A.** > 100 µM

**Q.** And the GI50 [13]?
**A.** 1.18 µM

**Q.** What about the TGI [13] of the same molecule?
**A.** 36 µM

**Q.** And the CC50 [13, 39]?
**A.** > 100 µM

**Q.** What about the GI50 [14] of the same molecule?
**A.** 0.0403 µM

**Q.** And the TGI [14]?
**A.** > 100 µM

**Q.** What about the CC50 [14, 39] of the same molecule?
**A.** > 100 µM

**Q.** What about the GI50 [15] of the same molecule?
**A.** 24.7 µM

**Q.** And the TGI [15]?
**A.** > 100 µM

**Q.** What about the CC50 [15, 39] of the same molecule?
**A.** > 100 µM

**Q.** And the GI50 [16]?
**A.** 0.655 µM

**Q.** What about the TGI [16] of the same molecule?
**A.** > 100 µM

**Q.** And the CC50 [16, 39]?
**A.** > 100 µM

**Q.** And the GI50 [17]?
**A.** 0.0618 µM

**Q.** And the TGI [17]?
**A.** > 100 µM

**Q.** And the CC50 [17, 39]?
**A.** > 100 µM

**Q.** What about the GI50 [18] of the same molecule?
**A.** 29.8 µM

**Q.** What about the TGI [18] of the same molecule?
**A.** > 100 µM

**Q.** What about the CC50 [18, 39] of the same molecule?
**A.** > 100 µM

**Q.** What about the GI50 [19] of the same molecule?
**A.** 12.2 µM

**Q.** What about the TGI [19] of the same molecule?
**A.** 62.8 µM

**Q.** What about the CC50 [19, 39] of the same molecule?
**A.** > 100 µM

**Q.** And the GI50 [20]?
**A.** 0.166 µM

**Q.** And the TGI [20]?
**A.** 20.7 µM

**Q.** What about the CC50 [20, 39] of the same molecule?
**A.** > 100 µM

**Q.** What about the GI50 [21] of the same molecule?
**A.** 1.59 µM

**Q.** And the TGI [21]?
**A.** > 100 µM

**Q.** What about the CC50 [21, 39] of the same molecule?
**A.** > 100 µM

**Q.** What about the CC50 [22] of the same molecule?
**A.** 42.4 µM

**Q.** And the GI50 [23]?
**A.** 13.3 µM

**Q.** What about the TGI [23] of the same molecule?
**A.** 51.4 µM

**Q.** What about the CC50 [23, 39] of the same molecule?
**A.** > 100 µM

**Q.** And the GI50 [24]?
**A.** 0.272 µM

**Q.** And the TGI [24]?
**A.** > 100 µM

**Q.** And the CC50 [24, 39]?
**A.** > 100 µM

**Q.** What about the GI50 [25] of the same molecule?
**A.** 31.6 µM

**Q.** What about the TGI [25] of the same molecule?
**A.** > 100 µM

**Q.** And the CC50 [25, 39]?
**A.** > 100 µM

**Q.** What about the GI50 [26] of the same molecule?
**A.** 0.0574 µM

**Q.** What about the TGI [26] of the same molecule?
**A.** > 38 µM

**Q.** And the CC50 [26, 39]?
**A.** > 100 µM

**Q.** And the GI50 [27]?
**A.** 7.33 µM

**Q.** And the TGI [27]?
**A.** > 100 µM

**Q.** And the CC50 [27, 39]?
**A.** > 100 µM

**Q.** What about the GI50 [28] of the same molecule?
**A.** 0.776 µM

**Q.** What about the TGI [28] of the same molecule?
**A.** > 100 µM

**Q.** What about the CC50 [28, 39] of the same molecule?
**A.** > 100 µM

**Q.** And the GI50 [29]?
**A.** 0.0426 µM

**Q.** And the TGI [29]?
**A.** > 100 µM

**Q.** And the CC50 [29, 39]?
**A.** > 100 µM

**Q.** And the GI50 [30]?
**A.** 16.9 µM

**Q.** And the TGI [30]?
**A.** 93 µM

**Q.** What about the CC50 [30, 39] of the same molecule?
**A.** > 100 µM

**Q.** What about the GI50 [31] of the same molecule?
**A.** 0.702 µM

**Q.** What about the TGI [31] of the same molecule?
**A.** > 100 µM

**Q.** What about the CC50 [31, 39] of the same molecule?
**A.** > 100 µM

**Q.** And the GI50 [32]?
**A.** 20.9 µM

**Q.** What about the TGI [32] of the same molecule?
**A.** > 100 µM

**Q.** What about the CC50 [32, 39] of the same molecule?
**A.** > 100 µM

**Q.** And the GI50 [33]?
**A.** 20.4 µM

**Q.** And the TGI [33]?
**A.** > 100 µM

**Q.** And the CC50 [33, 39]?
**A.** > 100 µM

**Q.** What about the GI50 [34] of the same molecule?
**A.** 1.7 µM

**Q.** What about the TGI [34] of the same molecule?
**A.** 39.3 µM

**Q.** What about the CC50 [34, 39] of the same molecule?
**A.** > 100 µM

**Q.** What about the GI50 [35] of the same molecule?
**A.** 1.23 µM

**Q.** What about the TGI [35] of the same molecule?
**A.** 16 µM

**Q.** And the CC50 [35, 39]?
**A.** > 100 µM

**Q.** And the GI50 [36]?
**A.** 7.34 µM

**Q.** What about the TGI [36] of the same molecule?
**A.** > 100 µM

**Q.** And the CC50 [36, 39]?
**A.** > 100 µM

**Q.** What about the Activity [37] of the same molecule?
**A.** Active

**Q.** And the Activity [38]?
**A.** Active
